For orientation: MIC means the lowest concentration found to suppress growth. Low values mean inhibition by little substance, high ones a need for much substance. Broadly, the IC50 is the concentration needed to halve the response being measured. Higher therefore signals weaker potency. As a reminder, the inhibition is how much of the control response was suppressed. A high value points to strong suppression.

Converted amounts (≈) assume the structure as drawn. The source made the active and inactive calls. The calls are words filed in the database; no cut-off is given here.

Consider one compound from ChEMBL document CHEMBL1275462 (Antimicrob Agents Chemother, 2008).

Assay [1] concerns Staphylococcus aureus. The assay can be described thus: Antimicrobial activity against methicillin-resistant Staphylococcus aureus E2125 by Etest. In kind it is functional. The procedure, abridged:
(§1)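 Etest (manufacturer's method) and population analysis: overnight cultures serially diluted and plated on TSA with increasing oxacillin or BPR, CFU counted after 48 h at 37°C. Colonies from subpopulations growing at high oxacillin or BPR were picked, restreaked on antibiotic-free TSA for three passages, then retested by population analysis.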

Assay [2] concerns Staphylococcus aureus. Kind of assay: Antimicrobial activity against methicillin-resistant Staphylococcus aureus HPV107 by Etest. The assay is classed as functional. The essentials:
as §1

Assay [3] deals with Staphylococcus aureus. The assay can be described thus: Antimicrobial activity against methicillin-resistant Staphylococcus aureus BK2529 by Etest. The assay is classed as functional. The procedure, abridged: as §1
For assay [4], the system named is Staphylococcus aureus. Kind of assay: Antimicrobial activity against methicillin-resistant Staphylococcus aureus USA300 by Etest. In kind it is functional. The essentials: as §1
Assay [5] relates to Staphylococcus aureus. The assay can be described thus: Antimicrobial activity against methicillin-resistant Staphylococcus aureus COL by Etest. The assay is classed as functional. The essentials: as §1
In assay [6] the test system is Staphylococcus aureus. The assay can be described thus: Antimicrobial activity against methicillin-resistant Staphylococcus aureus E2125 assessed as concentration required for bacterial subpopulation growth. In kind it is functional. The procedure, abridged: as §1
The test system of assay [7] is Staphylococcus aureus. The assay can be described thus: Antimicrobial activity against methicillin-resistant Staphylococcus aureus BK2529 assessed as concentration required for bacterial subpopulation growth. The assay is classed as functional. The procedure, abridged:
as §1

For assay [8], the system named is Staphylococcus aureus. Kind of assay: Antimicrobial activity against methicillin-resistant Staphylococcus aureus HAR22 assessed as concentration required for bacterial subpopulation growth. In kind it is functional. The procedure, abridged:
as §1

The test system of assay [9] is Staphylococcus aureus. The assay can be described thus: Antimicrobial activity against methicillin-resistant Staphylococcus aureus E2125 assessed as concentration required for minimum inhibition of oxacillin-resistant subpopulation growth by Etest. In kind it is functional. The procedure, abridged:
as §1

Assay [10] relates to Staphylococcus aureus. Kind of assay: Antimicrobial activity against methicillin-resistant Staphylococcus aureus HDE288 assessed as concentration required for minimum inhibition of oxacillin-resistant subpopulation growth by Etest. The assay is classed as functional. The procedure, abridged: as §1
In assay [11] the test system is Staphylococcus aureus. Kind of assay: Antimicrobial activity against methicillin-resistant Staphylococcus aureus HAR22 assessed as concentration required for minimum inhibition of oxacillin-resistant subpopulation growth by Etest. The assay is classed as functional. The procedure, abridged:
as §1

Assay [12] concerns Staphylococcus aureus. The assay can be described thus: Antimicrobial activity against methicillin-resistant Staphylococcus aureus USA300 assessed as concentration required for minimum inhibition of oxacillin-resistant subpopulation growth by Etest. In kind it is functional. The essentials: as §1
For assay [13], the system named is Staphylococcus aureus. Kind of assay: Antimicrobial activity against methicillin-resistant Staphylococcus aureus E2125 assessed as concentration required for minimum inhibition of BRP-resistant subpopulation growth by Etest. In kind it is functional. The procedure, abridged:
as §1

The test system of assay [14] is Staphylococcus aureus. The assay can be described thus: Antimicrobial activity against methicillin-resistant Staphylococcus aureus BK2464 assessed as concentration required for minimum inhibition of BRP-resistant subpopulation growth by Etest. The assay is classed as functional. The essentials: as §1
For assay [15], the system named is Staphylococcus aureus. Kind of assay: Antimicrobial activity against methicillin-resistant Staphylococcus aureus USA300 assessed as concentration required for minimum inhibition of BRP-resistant subpopulation growth. In kind it is functional. The procedure, abridged:
as §1

Assay [16] deals with Staphylococcus aureus. Kind of assay: Antimicrobial activity against methicillin-resistant Staphylococcus aureus HU25 assessed as concentration required for minimum inhibition of BRP-resistant subpopulation growth. The assay is classed as functional. The essentials:
as §1

The subject of assay [17] is Staphylococcus aureus. Kind of assay: Antimicrobial activity against vancomycin-intermediate Staphylococcus aureus Mu50 by Etest. The assay is classed as functional. The procedure, abridged:
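Etest and population analysis: overnight cultures plated on TSA with increasing vancomycin, oxacillin or BPR, CFU counted after 48 h at 37°C. For VRSA strains, vancomycin plates also run with constant 1 µg/ml BPR. Vancomycin Etest read after overnight 37°C incubation on TSA with or without 1 µg/ml BPR.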

Assay [18] concerns the target T1, Penicillin-binding protein 4 (Staphylococcus aureus (strain COL)) (UniProt A0A0H2WY27).
T1 sequence (whole entry): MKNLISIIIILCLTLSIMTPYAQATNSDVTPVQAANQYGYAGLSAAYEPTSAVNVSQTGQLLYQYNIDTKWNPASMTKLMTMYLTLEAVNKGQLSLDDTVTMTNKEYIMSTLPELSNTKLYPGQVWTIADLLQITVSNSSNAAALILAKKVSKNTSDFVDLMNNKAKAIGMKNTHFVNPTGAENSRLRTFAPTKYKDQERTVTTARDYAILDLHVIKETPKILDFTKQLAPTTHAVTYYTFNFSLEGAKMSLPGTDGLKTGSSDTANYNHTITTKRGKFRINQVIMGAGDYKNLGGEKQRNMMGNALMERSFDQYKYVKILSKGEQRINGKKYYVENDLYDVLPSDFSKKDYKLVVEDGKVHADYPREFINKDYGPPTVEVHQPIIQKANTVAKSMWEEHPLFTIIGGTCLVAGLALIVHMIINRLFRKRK
Kind of assay: Displacement of benzyl-[14C]penicillin from Staphylococcus aureus PBP4 by in vitro competitive assay. To be noted: Staphylococcus aureus subsp. aureus COL. The procedure, abridged:
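Membranes came from late-exponential cells of RU130, a PBP 2 insertional mutant of COL. Samples of 150 µg protein were preincubated with increasing drug concentrations for 10 min at 30°C, then labeled with benzyl[14C]penicillin at 20 µg/ml for 10 min at 37°C. The reaction was stopped with excess unlabeled benzylpenicillin in SDS. Read-out was SDS-PAGE with phosphor-screen exposure for 2 weeks.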

The target in the next assay is T2, MecA (Staphylococcus aureus, UniProt Q7DHH4).
T2 sequence (Q7DHH4 whole entry): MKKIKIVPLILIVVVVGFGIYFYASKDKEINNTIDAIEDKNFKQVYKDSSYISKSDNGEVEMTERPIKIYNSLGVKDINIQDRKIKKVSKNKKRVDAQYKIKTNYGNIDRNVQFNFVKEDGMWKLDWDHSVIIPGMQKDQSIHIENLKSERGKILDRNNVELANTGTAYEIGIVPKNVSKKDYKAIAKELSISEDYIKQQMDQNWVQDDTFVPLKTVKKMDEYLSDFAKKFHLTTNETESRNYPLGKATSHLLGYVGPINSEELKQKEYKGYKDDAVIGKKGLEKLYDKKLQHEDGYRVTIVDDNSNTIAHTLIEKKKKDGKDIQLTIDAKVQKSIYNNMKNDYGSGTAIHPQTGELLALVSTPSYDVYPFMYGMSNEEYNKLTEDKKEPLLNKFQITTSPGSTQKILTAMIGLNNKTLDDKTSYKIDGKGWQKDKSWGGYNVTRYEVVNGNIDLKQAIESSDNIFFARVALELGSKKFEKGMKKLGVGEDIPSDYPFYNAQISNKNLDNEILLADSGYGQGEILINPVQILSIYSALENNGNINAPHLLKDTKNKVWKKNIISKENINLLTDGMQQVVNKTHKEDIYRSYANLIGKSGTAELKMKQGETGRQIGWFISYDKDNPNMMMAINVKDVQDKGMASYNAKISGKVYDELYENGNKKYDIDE
The assay can be described thus: Inhibition of methicillin-resistant Staphylococcus aureus COL PBP2a by competitive assay. More on the design: species or system Staphylococcus aureus subsp. aureus COL. The essentials: (§2)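 Purified soluble PBP 2A (mecA expressed in E. coli, 97% pure) at 0.8 µM, preincubated with drug 30 min at 30°C. Then 20 µM Bocillin FL added for 10 min at 37°C, quenched with SDS-PAGE buffer and boiled. Drug range 0.5–20 µM; for IC50, BPR 0.5–200 µM or oxacillin 5–6,000 µM. Curve fitting.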

Assay [19] addresses T3, MecA (Staphylococcus aureus) (UniProt Q7DHH4).
T3 sequence (whole entry): T2 sequence (Q7DHH4 whole entry)
Kind of assay: Inhibition of methicillin-resistant Staphylococcus aureus COL PBP2a at 10 uM by competitive assay. Conditions: Staphylococcus aureus subsp. aureus COL. The procedure, abridged: as §2

For assay [20], the system named is Staphylococcus aureus. The assay can be described thus: Effect on cell wall composition of Staphylococcus aureus COL at 0.4 ug/ml after 100 mins by HPLC method. In kind it is functional, organism-based. The essentials: (§3)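 Strain COL was grown in 1-liter cultures at 37°C to OD620 0.4, with or without drug at 0.4 µg/ml in the medium. Peptidoglycan was then purified and analysed by HPLC elution profile.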

The subject of assay [21] is Staphylococcus aureus. The assay can be described thus: Effect on cell wall composition of Staphylococcus aureus COL at 0.4 ug/ml by HPLC method. The assay is classed as functional, organism-based. The essentials: as §3

Turning to `Nc1nc(/C(=N/O)C(=O)N[C@@H]2C(=O)N3C(C(=O)O)=C(/C=C4\CCN([C@@H]5CCNC5)C4=O)CS[C@H]23)ns1` [CEFTOBIPROLE], the MIC against Staphylococcus aureus [1] is 0.8 µg/mL (≈ 1.5 µM); against Staphylococcus aureus [2], 0.8 µg/mL (≈ 1.5 µM); in the assay with Staphylococcus aureus [3] it was 1.5 µg/mL (≈ 2.81 µM); in the assay with Staphylococcus aureus [4], 1.5 µg/mL (≈ 2.81 µM); in the assay on Staphylococcus aureus [5] it was 3 µg/mL (≈ 5.61 µM); in the assay on Staphylococcus aureus [17], 3 µg/mL (≈ 5.61 µM). Moreover, the Activity came out at 6 µg/mL in the assay with Staphylococcus aureus [6]; 3 µg/mL in the assay with Staphylococcus aureus [7]; 1.5 µg/mL in the assay on Staphylococcus aureus [8]; 0.8 µg/mL in the assay on Staphylococcus aureus [9]; 1.5 µg/mL in the assay on Staphylococcus aureus [10]; 0.8 µg/mL with Staphylococcus aureus [11]. For the same compound, the Activity with Staphylococcus aureus [12] came out at 1.5 µg/mL; in the assay with Staphylococcus aureus [13], 1.5 µg/mL; in the assay with Staphylococcus aureus [14], 3 µg/mL; with Staphylococcus aureus [15], 0.8 µg/mL; with Staphylococcus aureus [16] it was 3 µg/mL. The outcome (in assay [18]; with Staphylococcus aureus [21]) was Active. Besides, the IC50 on MecA was found to be 3.2 µM. Besides, in assay [19], the inhibition came out at 66%. Also, in the assay on Staphylococcus aureus [20], the outcome was inactive.
